Laboratory results reported in ChEMBL document CHEMBL4038313, “Expanding the Antiviral Spectrum of 3-Fluoro-2-(phosphonomethoxy)propyl Acyclic Nucleoside Phosphonates: Diamyl Aspartate Amidate Prodrugs” (J Med Chem, 2017).

What was measured:
[1] = test system: Human immunodeficiency virus 2; test: Antiviral activity against HIV-2 infected in human MT4 cells measured on day 5 post-infection by trypan blue dye staining-based method; type: functional, cell-based; settings: Human immunodeficiency virus 2, MT4, 120 h
[2] = test system: Human immunodeficiency virus 1; test: Antiviral activity against HIV-1 infected in human MT4 cells measured on day 5 post-infection by trypan blue dye staining-based method; type: functional, cell-based; settings: Human immunodeficiency virus 1, MT4, 120 h
Human alphaherpesvirus 3 [3] = test: Antiviral activity against thymidine kinase expressing Varicella-Zoster virus Oka strain assessed as inhibition of plaque formation; type: functional; settings: Human alphaherpesvirus 3, strain Oka vaccine
Method in brief: (§1)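 HEL fibroblast monolayers inoculated with 100 CCID50 HCMV (AD-169, Davis) or 20 PFU VZV (TK+ Oka, TK− 07-1). Adsorbed 1–2 h, inoculum removed, then incubated with compound dilutions. HCMV cytopathicity or VZV plaques scored once untreated infected controls reached completion. EC50 is 50% reduction. SI is CC50/EC50, and the potency ratio is the ratio of EC50s.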

Human betaherpesvirus 5 [4] = test: Antiviral activity against Human cytomegalovirus AD169 infected in HEL cells assessed as inhibition of virus-induced cytopathic effect; type: functional, cell-based; settings: Human betaherpesvirus 5, AD169, HEL; method in brief: as §1
[5] = test system: Human immunodeficiency virus 1; test: Antiviral activity against CCR5 tropic HIV1 BaL infected in human PHA-stimulated PBMC assessed as inhibition of viral replication by measuring reduction in p24 antigen production preincubated with cells for 30 mins followed by viral infection measured on day 10 post infection in presence of IL-2 by ELISA; type: functional; settings: Human immunodeficiency virus 1, BaL
Method in brief: (§2)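 PBMCs stimulated with 2 μg/mL PHA for 3 days at 37 °C, then 5 × 10^5 cells/ml preincubated 30 min at 37 °C with serial compound dilutions plus 2 ng/mL IL-2. Infected with 1500 pg/well HIV-1 BaL or 500 pg/well other isolates. IL-2 re-added on days 3 and 6. Supernatant p24 Ag measured by ELISA at day 10. EC50 is 50% inhibition of replication.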

Human betaherpesvirus 5 [6] = test: Antiviral activity against HCMV Davis strain infected in HEL cells assessed as inhibition of virus-induced cytopathic effect; type: functional, cell-based; settings: Human betaherpesvirus 5, Davis; method in brief: as §1
[7] = Selectivity index, ratio of CC50 for human TZM-bl cells to EC50 for CCR5 tropic HIV1 BaL infected in human TZM-bl cells; type: toxicity, cell-based; settings: read-out: Ratio CC50/EC50
[8] = Selectivity index, ratio of CC50 for human TZM-bl cells to EC50 for CXCR4-tropic HIV-1 NL4-3 infected in human TZM-bl cells; type: toxicity, cell-based; settings: read-out: Ratio CC50/EC50
Hepatitis B virus = test: Antiviral activity against HBV ayw1 infected in human HepG2(2.2.15) cells assessed as reduction in viral replication by measuring extracellular viral DNA copy number after 6 days by real-time qPCR method; type: functional, cell-based; settings: ayw1, HepG2 2.2.15, 144 h
Method in brief: (§3)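 HepG2.2.15 cells (two copies of HBV ayw1 genome), 1.5 × 10^4/well in DMEM with 2% FBS and 380 μg/mL G418. After 16–24 h, compound added in triplicate, medium with compound renewed at day 3. Supernatant collected at day 6, Pronase-treated, and extracellular HBV DNA measured by TaqMan qPCR (precore/core) against an HBV DNA standard curve. EC50/EC90 derived; CC50 by MTS uptake.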

[9] = test system: Human immunodeficiency virus 1; test: Antiviral activity against CXCR4-tropic HIV-1 NL4-3 infected in human TZM-bl cells assessed as inhibition of virus-induced cytopathic effect preincubated with cells for 30 mins followed by viral infection measured after 48 hrs in presence of p-24 HIV-1 Ag by luciferase reporter gene assay; type: functional, cell-based; settings: Human immunodeficiency virus 1, NL4-3, TZM-bl
Method in brief: (§4)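 TZM-bl cells, 1 × 10^4 per well in DMEM with 10% FBS and 10 mM […], incubated 30 min at 37 °C with compound. Then HIV-1 NL4.3 (X4) or BaL (R5) added at 100 pg p24 Ag per well. After 48 h, cells lysed with luciferase substrate. Tat-induced luminescence read after 10 min dark incubation as a measure of replication.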

[10] = test system: Human immunodeficiency virus 1; test: Antiviral activity against CCR5 tropic HIV1 BaL infected in human TZM-bl cells assessed as inhibition of virus-induced cytopathic effect preincubated with cells for 30 mins followed by viral infection measured after 48 hrs in presence of p-24 HIV-1 Ag by luciferase reporter gene assay; type: functional, cell-based; settings: Human immunodeficiency virus 1, BaL; method in brief: as §4
[11] = Cytotoxic activity against HEL cells assessed as reduction in cell proliferation after 3 days by coulter counting method; type: cell-based; settings: human
Method in brief: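 HEL cells seeded at 5 × 10^3/well, grown 24 h, then given compound for 3 days at 37 °C. Cell number counted by Coulter counter. CC50 is 50% reduction of proliferation relative to untreated controls, read from graphic plots.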

[12] = Cytotoxicity against human TZM-bl cells assessed as cell viability by tetrazolium dye assay; type: cell-based
[13] = test system: Human immunodeficiency virus 1; test: Antiviral activity against CXCR4-tropic HIV-1 NL4-3 infected in human PHA-stimulated PBMC assessed as inhibition of viral replication by measuring reduction in p24 antigen production preincubated with cells for 30 mins followed by viral infection measured on day 10 post infection in presence of IL-2 by ELISA; type: functional; settings: Human immunodeficiency virus 1, NL4-3; method in brief: as §2
[14] = Cytotoxicity against human HepG2.2.15 cells assessed as cell viability by tetrazolium dye uptake assay; type: cell-based, HepG2 2.2.15
Method in brief: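 HepG2.2.15 cells (two integrated copies of HBV ayw1 genome) were seeded at 1.5 × 10^4 cells/well in DMEM with 2% FBS, 380 μg/mL G418, glutamine, antibiotics and nonessential amino acids. After 16−24 h, medium with various compound concentrations was added in triplicate and renewed on day 3. After 6 days of treatment, viability was read by MTS uptake and CC50 was calculated.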

[15] = Selectivity index, ratio of CC50 for human PHA-stimulated PBMCs to IC50 for CCR5 tropic HIV1 BaL infected in human PHA-stimulated PBMC
[16] = Cytotoxic activity against HEL cells assessed as alteration of cell morphology after 3 days by microscopic method; type: cell-based; settings: human
Method in brief: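 HEL cells with compound; MCC is the lowest concentration giving microscopically detectable alteration of cell morphology.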

[17] = Cytotoxicity against human PHA-stimulated PBMC assessed as cell viability by tetrazolium dye assay; type: cell-based
[18] = Selectivity index, ratio of CC50 for HepG2.2.15 cells to EC50 for HBV ayw1 infected in human HepG2(2.2.15) cells assessed as reduction in viral replication by measuring extracellular viral DNA copy; method in brief: as §3
Human alphaherpesvirus 3 [19] = test: Antiviral activity against thymidine kinase deficient Varicella-Zoster virus 07-1 infected in HEL cells assessed as inhibition of plaque formation; type: functional, cell-based; settings: Human alphaherpesvirus 3, 07-1, HEL; method in brief: as §1
[20] = Selectivity index, ratio of CC50 for human PHA-stimulated PBMC to IC50 for CXCR4-tropic HIV-1 NL4-3 infected in human PHA-stimulated PBMC
[21] = test system: Human immunodeficiency virus 1; test: Antiviral activity against CXCR4-tropic HIV-1 NL4-3 infected in human MT4 cells assessed as inhibition of virus-induced cytopathic effect after 6 days by XTT dye based assay; type: functional, cell-based; settings: Human immunodeficiency virus 1, NL4-3, MT4, 144 h
Method in brief: (§5)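 MT-4 cells, 1 × 10^4 per well, given compound dilutions and wild-type NL4-3 or K65R NL4-3. Virus titred to give 85–95% cell killing at day 6. Incubated 6 days at 37 °C, 5% CO2. Viability read by XTT at 450/650 nm. EC50 from CPE reduction and toxicity from uninfected drug wells, by four-parameter fit. Fold change is K65R EC50 over wild-type EC50.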

[22] = test system: Human immunodeficiency virus 1; test: Antiviral activity against tenofovir-resistant CXCR4-tropic HIV-1 NL4-3 harboring reverse transcriptase K65R mutant infected in human MT4 cells assessed as inhibition of viral replication inhibition of virus-induced cytopathic effect after 6 days by XTT dye based assay; type: functional, cell-based; settings: Human immunodeficiency virus 1, NL4-3, MT4, 144 h; method in brief: as §5
[23] = test system: Human immunodeficiency virus 1; test: Selectivity ratio of EC50 for tenofovir-resistant CXCR4-tropic HIV-1 NL4-3 harboring reverse transcriptase K65R mutant infected in human MT4 cells to EC50 for CXCR4-tropic HIV-1 NL4-3 infected in human MT4 cells; type: functional; method in brief: as §5
[24] = Cytotoxicity against human MT4 cells assessed as reduction in cell viability after 6 days by XTT tetrazolium dye-based assay; method in brief: as §5

Compound | EC50 (Human alphaherpesvirus 3 [3]) | EC50 (Human betaherpesvirus 5 [4]) | IC50 [5] | EC50 (Human betaherpesvirus 5 [6]) | selectivity ratio [7] | selectivity ratio [8] | EC50 (Hepatitis B virus) | EC90 (Hepatitis B virus) | EC50 [9] | EC50 [10] | CC50 at 72 h [11] | CC50 [12] | IC50 [13] | CC50 [14] | Ratio CC50/IC50 [15] | MCC at 72 h [16] | CC50 [17] | Ratio CC50/EC50 [18] | EC50 (Human alphaherpesvirus 3 [19]) | Ratio CC50/IC50 [20] | further results
Nc1nc(N)c2ncn(C[C@H](CF)OCP(=O)(O)O)c2n1 | – | – | – | – | – | – | – | – | – | – | – | – | – | – | – | – | – | – | – | – | EC50 [1]: 4.6 µM; EC50 [2]: 4.3 µM
Nc1nc(O)c2ncn(C[C@@H](CF)OCP(=O)(O)O)c2n1 | 15.5 µM | 127 µM | 1.14 µM | 57 µM | > 26 | > 21 | 0.59 µM | 42.7 µM | 4.81 µM | 3.79 µM | 65.4 µM | > 100 µM | 0.28 µM | > 100 µM | 32 | > 311 µM | 36.4 µM | >169 | 12.5 µM | 130 | –
Nc1nc2c(ncn2CC(CF)OCP(=O)(O)O)c(=O)[nH]1 (stereo not given) | – | – | – | – | – | – | – | – | – | – | – | – | – | – | – | – | – | – | – | – | EC50 [1]: 5 µM; EC50 [2]: 5 µM
CCCCCOC(=O)C[C@H](NP(=O)(CO[C@@H](CF)Cn1cnc2c(N)ncnc21)Oc1ccccc1)C(=O)OCCCCC (stereo not given in full) | 3.81 µM | > 31.4 µM | 0.33 µM | > 31.4 µM | 342 | 269 | 1.06 µM | 16.9 µM | 0.14 µM | 0.11 µM | 7.47 µM | 37.6 µM | 0.026 µM | 33 µM | 109 | 157 µM | 36.1 µM | 31 | 8.24 µM | >1388 | –
CCCCCOC(=O)C[C@H](NP(=O)(CO[C@H](CF)Cn1ccc(N)nc1=O)Oc1ccccc1)C(=O)OCCCCC (stereo not given in full) | 3.15 µM | 0.76 µM | – | 2.02 µM | < 1 | < 1 | 41.9 µM | > 100 µM | > 69 µM | > 69 µM | 74.7 µM | 69 µM | – | 46.3 µM | – | 163 µM | – | 1 | 1.32 µM | – | –
Nc1ccn(C[C@@H](CF)OCP(=O)(O)O)c(=O)n1 | 71.1 µM | 143 µM | – | 27.1 µM | > 1 | > 2 | > 100 µM | > 100 µM | 41.9 µM | 68.5 µM | > 356 µM | > 100 µM | – | > 100 µM | – | > 356 µM | – | 1 | 71.1 µM | – | –
C[C@H](Cn1cnc2c(N)ncnc21)OCP(=O)(O)O [TENOFOVIR ANHYDROUS] | – | – | 1.4 µM | – | > 14 | > 25 | – | – | 4 µM | 6.91 µM | – | > 100 µM | 0.38 µM | – | >18 | – | > 25 µM | – | – | >66 | EC50 [21]: < 0.06 µM; EC50 [22]: 0.1 µM; Ratio EC50 [23]: >16.7; CC50 at 144 h [24]: > 20 µM
CC(C)OC(=O)OCOP(=O)(CO[C@H](C)Cn1cnc2c(N)ncnc21)OCOC(=O)OC(C)C.O=C(O)/C=C/C(=O)O [TENOFOVIR DISOPROXIL FUMARATE] | – | – | 0.22 µM | – | – | – | – | – | – | – | – | – | 0.08 µM | – | 66 | – | 14.6 µM | – | – | 182 | EC50 [22]: 11.3 µM; Ratio EC50 [23]: 2.3; CC50 at 144 h [24]: > 20 µM
Cc1cn([C@H]2C[C@H](N=[N+]=[N-])[C@@H](CO)O2)c(=O)[nH]c1=O [ZIDOVUDINE] | – | – | – | – | – | – | – | – | – | – | – | – | – | – | – | – | – | – | – | – | EC50 [21]: 0.004 µM; EC50 [22]: 0.005 µM; Ratio EC50 [23]: 1.3; CC50 at 144 h [24]: > 0.5 µM
